pIC50, pKi: −log10 of the molar value.
Key:
Adenosine receptor A1 [1] = molecular target: T1, Adenosine receptor A1 (Homo sapiens, UniProt P30542); assay: Displacement of [3H]CCPA from human adenosine A1 receptor expressed in CHO cells; assay type: cell-based
T1 sequence (P30542 whole entry): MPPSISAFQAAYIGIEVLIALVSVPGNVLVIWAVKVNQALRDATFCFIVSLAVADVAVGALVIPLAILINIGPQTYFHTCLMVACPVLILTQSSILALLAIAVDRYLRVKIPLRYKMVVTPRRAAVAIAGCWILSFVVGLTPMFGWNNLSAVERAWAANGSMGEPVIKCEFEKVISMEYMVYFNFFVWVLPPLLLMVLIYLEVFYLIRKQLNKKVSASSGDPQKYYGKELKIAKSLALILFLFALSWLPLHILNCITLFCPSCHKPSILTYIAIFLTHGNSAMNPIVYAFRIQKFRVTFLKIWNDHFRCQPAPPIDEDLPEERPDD
Outline: (§1)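 Radioligand binding to human receptors recombinantly expressed in Chinese hamster ovary (CHO) cells. Results are Ki, or % inhibition of radioligand binding at the indicated concentration.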

[2] = molecular target: T2, Amine oxidase [flavin-containing] A (Homo sapiens, UniProt P21397); assay: Inhibition of human MAO-A
T2 sequence (P21397 whole entry): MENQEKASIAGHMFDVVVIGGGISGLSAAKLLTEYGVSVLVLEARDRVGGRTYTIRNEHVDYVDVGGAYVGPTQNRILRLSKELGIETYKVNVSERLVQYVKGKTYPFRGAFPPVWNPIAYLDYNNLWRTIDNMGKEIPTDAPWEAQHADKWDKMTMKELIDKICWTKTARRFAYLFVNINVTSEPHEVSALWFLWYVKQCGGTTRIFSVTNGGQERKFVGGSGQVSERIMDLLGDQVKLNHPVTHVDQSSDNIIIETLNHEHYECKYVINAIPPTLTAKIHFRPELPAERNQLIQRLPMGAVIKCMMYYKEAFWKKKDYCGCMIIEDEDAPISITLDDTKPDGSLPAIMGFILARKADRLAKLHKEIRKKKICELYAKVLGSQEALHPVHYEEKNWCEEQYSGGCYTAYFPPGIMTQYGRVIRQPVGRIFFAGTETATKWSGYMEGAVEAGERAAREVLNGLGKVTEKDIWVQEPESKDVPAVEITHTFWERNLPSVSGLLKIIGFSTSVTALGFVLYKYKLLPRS
Outline: (§2)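 Human MAO-A and MAO-B inhibition, screened first at a test concentration of 10 µM.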

[3] = molecular target: T3, Adenosine receptor A1 (Rattus norvegicus) (UniProt P25099); assay: Displacement of [3H]CCPA from adenosine A1 receptor in rat brain cortex relative to control; assay type: tissue-based; set-up: concentration or dose not given beside the values; details: concentration not given here
T3 sequence (whole entry): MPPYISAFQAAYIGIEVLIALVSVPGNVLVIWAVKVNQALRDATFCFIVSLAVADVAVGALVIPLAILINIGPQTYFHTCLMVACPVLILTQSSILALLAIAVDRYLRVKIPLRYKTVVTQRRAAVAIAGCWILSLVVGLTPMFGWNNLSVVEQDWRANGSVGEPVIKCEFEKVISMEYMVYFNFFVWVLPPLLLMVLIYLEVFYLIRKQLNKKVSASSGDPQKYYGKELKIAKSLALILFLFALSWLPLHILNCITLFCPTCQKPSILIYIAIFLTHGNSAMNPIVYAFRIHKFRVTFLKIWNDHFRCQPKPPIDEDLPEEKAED
Outline: (§3)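 Radioligand binding to rat A1 receptors in rat brain cortical membrane preparations. Values are given as Ki, or as % inhibition of radioligand binding at the indicated concentration.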

Adenosine receptor A2a [4] = molecular target: Adenosine receptor A2a (Rattus norvegicus, UniProt P30543); assay: Displacement of [3H]MSX-2 from adenosine A2A receptor in rat brain striatum; assay type: tissue-based
Adenosine receptor A3 = molecular target: T4, Adenosine receptor A3 (Homo sapiens, UniProt P0DMS8); assay: Displacement of [3H]PSB-11 from human adenosine A3 receptor expressed in CHO cells; assay type: cell-based
T4 sequence (P0DMS8 whole entry): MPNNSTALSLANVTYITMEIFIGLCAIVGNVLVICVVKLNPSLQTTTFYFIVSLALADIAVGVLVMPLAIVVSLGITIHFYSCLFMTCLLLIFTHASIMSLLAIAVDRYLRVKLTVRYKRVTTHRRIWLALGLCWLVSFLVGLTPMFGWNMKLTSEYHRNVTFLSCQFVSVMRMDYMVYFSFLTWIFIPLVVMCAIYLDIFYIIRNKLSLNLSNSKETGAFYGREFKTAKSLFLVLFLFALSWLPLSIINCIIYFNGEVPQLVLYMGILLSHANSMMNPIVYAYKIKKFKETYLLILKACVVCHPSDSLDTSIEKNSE

[5] = molecular target: T5, Amine oxidase [flavin-containing] B (Homo sapiens, UniProt P27338); assay: Inhibition of human MAO-B
T5 sequence (P27338 whole entry): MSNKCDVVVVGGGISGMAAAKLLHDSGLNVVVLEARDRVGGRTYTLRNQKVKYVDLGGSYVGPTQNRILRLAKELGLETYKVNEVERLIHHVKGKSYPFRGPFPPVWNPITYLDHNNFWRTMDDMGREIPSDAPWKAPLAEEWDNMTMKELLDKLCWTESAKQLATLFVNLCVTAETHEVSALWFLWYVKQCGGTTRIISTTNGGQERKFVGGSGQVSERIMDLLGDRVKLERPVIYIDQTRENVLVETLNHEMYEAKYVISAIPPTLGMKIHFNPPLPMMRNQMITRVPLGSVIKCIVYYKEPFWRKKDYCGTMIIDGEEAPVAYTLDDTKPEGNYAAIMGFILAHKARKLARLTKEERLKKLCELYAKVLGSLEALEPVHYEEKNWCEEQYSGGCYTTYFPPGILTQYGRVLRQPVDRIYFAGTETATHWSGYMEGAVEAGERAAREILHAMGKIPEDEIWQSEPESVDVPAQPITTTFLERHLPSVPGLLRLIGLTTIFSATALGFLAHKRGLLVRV

[6] = molecular target: T6, MAO-A (amine oxidase [flavin-containing] A) (Homo sapiens, UniProt P21397); assay: Inhibition of human MAO-A at 10 uM relative to control; outline: as §2
T6 sequence (P21397 whole entry): T2 sequence (P21397 whole entry)

Adenosine receptor A1 [7] = molecular target: T7, Adenosine receptor A1 (Rattus norvegicus, UniProt P25099); assay: Displacement of [3H]CCPA from adenosine A1 receptor in rat brain cortex; assay type: tissue-based; outline: as §3
T7 sequence (P25099 whole entry): T3 sequence (whole entry)

[8] = molecular target: T8, Adenosine receptor A3 (Homo sapiens) (UniProt P0DMS8); assay: Displacement of [3H]PSB-11 from human adenosine A3 receptor expressed in CHO cells relative to control; assay type: cell-based; set-up: concentration or dose not given beside the values; details: concentration not given here
T8 sequence (whole entry): T4 sequence (P0DMS8 whole entry)

[9] = molecular target: T9, Adenosine receptor A1 (Homo sapiens) (UniProt P30542); assay: Displacement of [3H]CCPA from human adenosine A1 receptor expressed in CHO cells relative to control; assay type: cell-based; details: concentration not given here; outline: as §1
T9 sequence (whole entry): T1 sequence (P30542 whole entry)

Adenosine receptor A2b = molecular target: T10, Adenosine receptor A2b (Homo sapiens, UniProt P29275); assay: Displacement of [3H]PSB-603 from human adenosine A2B receptor
T10 sequence (P29275 whole entry): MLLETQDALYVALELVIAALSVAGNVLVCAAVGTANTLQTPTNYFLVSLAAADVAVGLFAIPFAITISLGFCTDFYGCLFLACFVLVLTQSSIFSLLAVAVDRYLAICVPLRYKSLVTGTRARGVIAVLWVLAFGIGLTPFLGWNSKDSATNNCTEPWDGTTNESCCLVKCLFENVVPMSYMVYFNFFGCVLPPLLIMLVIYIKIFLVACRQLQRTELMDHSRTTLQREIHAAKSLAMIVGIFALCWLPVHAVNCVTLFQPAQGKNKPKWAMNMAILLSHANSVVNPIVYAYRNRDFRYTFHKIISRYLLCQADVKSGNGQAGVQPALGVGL

[10] = molecular target: T11, Adenosine receptor A2b (Homo sapiens) (UniProt P29275); assay: Displacement of [3H]PSB-603 from human adenosine A2B receptor relative to control; set-up: concentration or dose not given beside the values; details: concentration not given here
T11 sequence (whole entry): T10 sequence (P29275 whole entry)

[11] = molecular target: Adenosine receptor A2a (Rattus norvegicus) (UniProt P30543); assay: Displacement of [3H]MSX-2 from adenosine A2A receptor in rat brain striatum relative to control; assay type: tissue-based; set-up: concentration or dose not given beside the values; details: concentration not given here
Outline: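 Radioligand binding to rat A2A receptors in rat brain striatal membrane preparations, reported as % inhibition of radioligand binding at the indicated concentration.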

[12] = molecular target: T12, MAO-B (amine oxidase [flavin-containing] B) (Homo sapiens, UniProt P27338); assay: Inhibition of human MAO-B at 10 uM relative to control; outline: as §2
T12 sequence (P27338 whole entry): T5 sequence (P27338 whole entry)

Adenosine receptor A2a [13] = molecular target: T13, Adenosine receptor A2a (Homo sapiens, UniProt P29274); assay: Displacement of [3H]MSX-2 from human adenosine A2A receptor expressed in CHO cells; assay type: cell-based; outline: as §1
[14] = Ratio of Ki for human adenosine A1 receptor to Ki for adenosine A1 receptor in rat brain cortex; assay type: tissue-based
Adenosine receptor A2a [15] = molecular target: T13, Adenosine receptor A2a; assay: Binding affinity to human adenosine A2A receptor
[16] = test system: Adenosine receptor A1/A2A (Homo sapiens); assay: Selectivity ratio of Ki for human adenosine A1 receptor to Ki for human adenosine A2A receptor
Rattus norvegicus = organism: Rattus norvegicus; assay: Selectivity ratio of Ki for adenosine A2A receptor in rat brain striatum to Ki for adenosine A1 receptor in rat brain cortex; assay type: tissue-based

T13 sequence (P29274 whole entry): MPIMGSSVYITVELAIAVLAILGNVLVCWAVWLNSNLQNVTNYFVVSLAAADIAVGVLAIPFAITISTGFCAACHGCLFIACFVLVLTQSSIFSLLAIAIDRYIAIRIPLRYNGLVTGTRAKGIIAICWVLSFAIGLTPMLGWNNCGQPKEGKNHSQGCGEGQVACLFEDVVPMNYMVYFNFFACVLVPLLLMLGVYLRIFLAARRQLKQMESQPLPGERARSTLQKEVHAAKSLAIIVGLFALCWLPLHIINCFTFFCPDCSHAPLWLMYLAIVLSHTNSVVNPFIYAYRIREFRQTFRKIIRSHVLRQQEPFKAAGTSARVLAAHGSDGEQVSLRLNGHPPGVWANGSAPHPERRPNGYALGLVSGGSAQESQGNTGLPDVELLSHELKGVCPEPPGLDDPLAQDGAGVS
Adenosine receptor A2a (Rattus norvegicus, UniProt P30543), sequence (P30543 whole entry): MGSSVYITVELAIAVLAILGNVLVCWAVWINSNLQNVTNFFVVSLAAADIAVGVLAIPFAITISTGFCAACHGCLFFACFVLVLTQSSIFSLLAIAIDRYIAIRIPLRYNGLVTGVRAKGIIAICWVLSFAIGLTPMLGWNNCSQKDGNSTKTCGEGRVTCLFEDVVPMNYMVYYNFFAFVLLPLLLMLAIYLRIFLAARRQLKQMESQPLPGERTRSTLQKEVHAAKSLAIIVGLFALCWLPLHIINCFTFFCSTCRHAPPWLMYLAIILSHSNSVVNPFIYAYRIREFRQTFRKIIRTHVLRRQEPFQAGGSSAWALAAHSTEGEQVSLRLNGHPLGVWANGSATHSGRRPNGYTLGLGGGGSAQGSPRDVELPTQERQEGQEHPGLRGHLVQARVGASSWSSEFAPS
Adenosine receptor A2a (Rattus norvegicus), sequence (P30543 whole entry): as above

Compound | pKi (Adenosine receptor A1 [1]) | pIC50 [2] | inhibition [3] | pKi (Adenosine receptor A2a [4]) | pKi (Adenosine receptor A3) | pIC50 [5] | inhibition at 10 µM [6] | pKi (Adenosine receptor A1 [7]) | inhibition [8] | inhibition [9] | pKi (Adenosine receptor A2b) | inhibition [10] | inhibition [11] | inhibition at 10 µM [12] | pKi (Adenosine receptor A2a [13]) | Ratio Ki [14] | pKi (Adenosine receptor A2a [15]) | Ratio Ki [16] | Ratio Ki (Rattus norvegicus)
Cn1c(=O)c2c(nc3n2CCCN3Cc2ccc(Cl)cc2)n(C)c1=O | < 5.00 | < 5.00 | 27% | 5.14 | < 5.00 | 6.66 | 14% | < 4.60 | 36% | 29% | < 6.00 | 1% |  |  |  |  |  |  | 
CCCn1c(=O)c2c(nc3n2CCCN3CC(=O)N2CCN(c3ccc(Cl)cc3)CC2)n(CCC)c1=O |  | < 5.00 | 19% | < 5.00 | 6.12 | 5.00 | -2% | < 5.82 |  |  | < 6.00 | 7% | 36% | 52% |  |  |  |  | 
Cn1c(=O)c2c(nc3n2CCCN3CC(=O)N2CCN(c3ccc(Cl)cc3)CC2)n(C)c1=O |  | < 5.00 | 0% | < 5.00 | < 6.00 | 5.66 | 13% | < 5.82 | 24% |  | < 6.00 | -7% | 39% | 60% |  |  |  |  | 
C#CCn1c(=O)c2c(nc3n2CCCN3CCc2ccccc2)n(C)c1=O | 4.94 |  |  | 6.08 | < 6.00 | < 5.00 |  | 6.20 | 10% |  | < 6.00 | 3% |  | 2% | 5.92 | 18 |  |  | 
Cn1c(=O)c2c(nc3n2CCCN3CC(=O)N2CCN(c3ccccc3)CC2)n(C)c1=O |  | < 5.00 | 3% | < 5.00 | < 5.00 | 5.00 | 1% | < 5.82 | 32% |  | < 6.00 |  | 40% | 40% |  |  |  |  | 
Cn1c(=O)c2c(nc3n2CCCN3CC(=O)N2CCN(Cc3ccc(C(F)(F)F)cc3)CC2)n(C)c1=O |  | < 5.00 | 2% | < 5.00 | < 5.00 | 5.46 | 6% | < 5.82 | 36% |  | < 6.00 | 2% | 27% |  |  |  |  |  | 
Cn1c(=O)c2c(nc3n2CCCN3c2ccc(Cl)cc2)n(C)c1=O | 5.00 | < 5.00 | 47% | 5.92 | < 5.00 | 5.00 | 6% | ≤ 4.60 | 15% | 30% | < 6.00 | 10% |  | 6% |  |  |  |  | 
C#CCn1c(=O)c2c(nc3n2CCCN3c2cccc(OC)c2)n(C)c1=O | 5.02 |  |  | 5.52 | < 6.00 | < 5.00 |  | 6.33 | 20% |  | < 6.00 | 8% |  | 36% |  | > 10 |  |  | 
C#CCn1c(=O)c2c(nc(/C=C/c3cccc(OC)c3)n2C)n(CCCO)c1=O |  |  |  |  |  |  |  |  |  |  |  |  |  |  | 8.27 |  | 8.27 |  | 
CCCn1c(=O)c2c(nc3n2CCCN3CCC(=O)N2CCN(Cc3ccc(Cl)cc3)CC2)n(CCC)c1=O |  | < 5.00 | 8% | < 5.00 | < 6.00 | 5.44 | 1% | < 5.82 | 23% |  | < 6.00 | -4% | 40% |  |  |  |  |  | 
Cn1c(=O)c2c(nc3n2CCCN3Cc2cccc(Cl)c2)n(C)c1=O | < 5.00 | < 5.00 |  | 6.10 | 4.82 | 6.46 | 2% | 6.36 |  | 21% | < 6.00 | 10% |  |  | 5.69 |  |  |  | 
C#CCn1c(=O)c2c(nc3n2CCCN3c2cccc(Br)c2)n(C)c1=O | < 5.00 |  |  | 6.03 | < 5.00 | 5.00 |  | 6.50 | 34% | 21% | 5.41 |  |  | 46% | 6.55 |  |  | > 35 | 3
